In ChEMBL document CHEMBL5136979, “An Open Drug Discovery Competition: Experimental Validation of Predictive Models in a Series of Novel Antimalarials” (J Med Chem, 2021):
Activity calls are given as the source filed them.

Experiments:
Plasmodium falciparum [1] = test: Antimalarial activity against chloroquine-sensitive Plasmodium falciparum 3D7 assessed as parasite growth inhibition; assay type: functional, organism-based
Procedure, shortened: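 P. falciparum 3D7 asexual blood stages grown in 5% human RBC suspension in RPMI 1640 with 0.5% Albumax II, 12 mM bicarbonate, 0.2 mM hypoxanthine (pH 7.3), gentamicin, 37 °C, 1% O2/3% CO2/N2. 10-point, 1-in-3 dilution series from 10 or 25 μM top. SYBR Green I DNA fluorescence (ex 485/em 528 nm). IC50 from ≥3 independent experiments.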

Plasmodium falciparum [2] = test: Inhibition of Plasmodium falciparum Dd2 ATP4 assessed as increase in cytosolic [Na+] at 1 uM by fluorescence spectrometry
Procedure, shortened: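 Dd2 trophozoites freed from erythrocytes with saponin (0.05% w/v final), loaded with Na+-sensitive dye SBFI. Fluorescence measured and calibrated at 37 °C in plate reader or 1 mL cuvette suspensions. Compound tested at 1 μM. Scored as active if it raised cytosolic [Na+] like 50 nM cipargamin.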

Plasmodium falciparum [3] = test: Inhibition of Plasmodium falciparum Dd2 ATP4 assessed as increase in cytosolic pH at 5 uM by fluorescence spectrometry
Procedure, shortened: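 Saponin-isolated (0.05% w/v final) Dd2 trophozoites loaded with pH-sensitive dye BCECF. Fluorescence read and calibrated at 37 °C in plate reader or 1 mL suspensions. Compound at 5 μM. Scored as active if it caused cytosolic alkalinization like 50 nM cipargamin.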

| inhibition (Plasmodium falciparum [2]) | inhibition (Plasmodium falciparum [3]) | Compound | IC50 (Plasmodium falciparum [1]) |
| --- | --- | --- | --- |
| Active | Active | O=C(Nc1ccc(F)c(Cl)c1)c1cncc2nnc(-c3ccc(OC(F)F)cc3)n12 | 191 nM |
| Active | Active | CC(C)(C)Oc1ccc(-c2nnc3cncc(OCC(O)c4ccc(F)c(F)c4)n23)cc1 (stereo not drawn) | 460 nM |
| Active | Active | O=C(Nc1ccc(Cl)cc1)c1cncc2nnc(-c3ccc(OC(F)F)cc3)n12 | 5000 nM |
| Active | Active | O=C(Nc1ccnc(C(F)(F)F)c1)c1cncc2nnc(-c3ccc(OC(F)F)cc3)n12 | 140 nM |
| Active | Active | O=C(NCc1cccc(C(F)(F)F)c1Cl)c1cncc2nnc(-c3ccc(OC(F)F)cc3)n12 | 309 nM |
| Active | Active | FC(F)Oc1ccc(-c2nnc3cncc(OCCc4ccccc4)n23)cc1 | 370 nM |

More lines, now with the values behind:

| Compound | inhibition (Plasmodium falciparum [2]) | inhibition (Plasmodium falciparum [3]) | IC50 (Plasmodium falciparum [1]) |
| --- | --- | --- | --- |
| Nc1cccc(CCOc2cncc3nnc(-c4ccc(Cl)cc4)n23)c1 | Active | Active | 2420 nM |
| FC(F)Oc1ccc(-c2nnc3cncc(OCCc4ccco4)n23)cc1 |  |  | 1240 nM |
| Cc1ccc(COc2cncc3nnc(-c4ccc(C(C)C)cc4)n23)cn1 |  |  | > 25000 nM |
| NCc1cccc(CCOc2cncc3nnc(-c4ccc(Cl)cc4)n23)c1 |  |  | 10000 nM |
| FC(F)Oc1ccc(-c2nnc3cncc(OCC(F)(F)F)n23)cc1 |  |  | > 10000 nM |
| Fc1ccc(CCNc2cn3c(-c4ccc(OC(F)F)cc4)nnc3cn2)cc1 |  |  | > 10000 nM |
| CC(O)COc1cncc2nnc(-c3ccc(OC(F)F)cc3)n12 (stereo not drawn) |  |  | > 25000 nM |
| O=C(Cc1cccc(Cl)c1)Nc1cn2c(-c3ccc(OC(F)F)cc3)nnc2cn1 |  |  | > 10000 nM |
